# Screening data from PubChem BioAssay.
# This is a sample that favours compounds with a hit; in the whole collection about 4.9% have one here.
# STAT3 inh: inhibitors of IL-6 induced STAT3 signaling. inhibition, % at 5.5 µM. AID 862. actives 0.89% (n = 190,000). U3A cells, IL-6 STAT3-luciferase reporter, luminescence; host cell line lacks STAT1;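 active means inhibition above the mean inhibition across all screened compounds plus 3 SD, cut at about 44% in these data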
# NF-kB expr up: compounds increasing NF-kB expression in human neuronal cells; NF-kB reporter expression; hits give high values; AID 1239; actives 1.6% (n = 190,000); fold change at 12.5 µM; in the data active means fold change above about 3.3
# STAT1 activator: increases IFN-gamma driven STAT1 reporter signal | activation (% of control), % at 5.5 µM | NIH 3T3 STAT1-luciferase reporter, luminescence; 100% = IFN-gamma alone, no compound | actives 2.6% (n = 200,000) | AID 932;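 active means activation above the screen-wide mean activation plus 3 SD, cut at about 130% in these data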
# STAT1 inh-1: inhibitors of IFN-gamma induced STAT1 signaling; NIH 3T3 STAT1-luciferase reporter, luminescence; inhibition, % at 5.5 µM; actives 0.35% (n = 200,000);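 active means inhibition above a set limit, the mean inhibition across all tested compounds plus 3 SD, cut at about 34% in these data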
# STAT3 activator: increases IL-6 driven STAT3 reporter signal | U3A cells, IL-6 STAT3-luciferase reporter, luminescence; 100% = signal with IL-6 EC80 alone | activation (% of control), % at 5.6 µM | actives 0.91% (n = 190,000);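 active means activation above the screen-wide mean of compound activation plus 3 SD, cut at about 130% in these data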
#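 Material: human U3A cells carrying STAT3-luciferase construct. Measured by: reporter luminescence signal. Timing: compound 1 h, then IL-6 6 h at 37 °C.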
# APP 5'UTR act: activates APP 5'UTR luciferase reporter; activation, % at 2 µM; actives 1% (n = 190,000); SH-SY5Y APP 5'UTR luciferase reporter, luminescence; zero percent = DMSO vehicle wells;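 active means activation above a set limit, based on mean plus 3 SD of controls, cut at about 140% in these data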
# STAT1 inh-2: STAT1 inhibition, confirmation assay; inhibition, % at 5.5 µM; NIH 3T3 STAT1-luciferase reporter, IFN-gamma, luminescence; shares compounds with STAT1 inh-1; actives 55% (n = 200);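 active means triplicate mean inhibition exceeding the hit cutoff computed for the primary STAT1 screen, cut at about 35% in these data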
# NFkB inh STAT1ct: NF-kappaB inhibition in STAT1 inhibitor counter-screen. HEK293T NF-kB luciferase reporter, TNF-alpha induced, luminescence. shares compounds with STAT1 inh-1. AID 1303. actives 30% (n = 200). inhibition, % at 5.7 µM;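 active means inhibition above the mean of solvent-only control wells plus 3 SD of those wells, cut at about 15% in these data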
# STAT3 inh STAT1c: counter-screen for STAT1 inhibitors: STAT3 inhibition | U3A cells, IL-6 STAT3 luciferase reporter, luminescence; cells lacking STAT1 | AID 1310 | inhibition, % at 5.7 µM | shares compounds with STAT1 inh-1 | actives 20% (n = 200);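 active means inhibition above the mean of solvent-only control wells plus 3 SD, set per campaign, cut at about 25% in these data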
# Numbers stand for hits; - = inactive; . = not tested or not shown.
SMILES,STAT3 inh,NF-kB expr up,STAT1 activator,STAT1 inh-1,STAT3 activator,APP 5'UTR act,STAT1 inh-2,NFkB inh STAT1ct,STAT3 inh STAT1c
CCN(CC)/C(Sc1ccccc1)=C(/C(Cl)=C(Cl)Cl)[N+](=O)[O-],-,-,-,-,-,-,.,.,.
O=[N+]([O-])c1ccc(COc2cccc(CNc3ccc(Br)cc3)c2)cc1,-,-,-,-,-,-,.,.,.
CN(C)c1ccc2c3c(ccc(N(C)C)c13)COC2,-,-,-,-,-,-,.,.,.
Cc1ccc(S(=O)(=O)N2CCN(C(C(=O)Nc3ccc(F)cc3)c3ccccc3)CC2)cc1 (stereo not drawn),-,-,-,43,-,-,47,-,-
Cc1nc2ncccn2c1-c1csc(Nc2ccc(O)cc2)n1,-,-,-,45,-,-,42,-,32
S=c1[nH]c(-c2ccccc2)cn1/N=C/c1ccccc1Br,-,-,-,-,-,-,.,.,.
COc1ccc(C(=O)Nc2sc3c(c2C#N)CCN(C(C)=O)C3)cc1,-,-,-,-,-,-,.,.,.
Cc1ccc(/C=C2/SC(=S)N(CCCC(=O)Nc3ccc(O)cc3)C2=O)cc1,-,-,-,40,-,-,39,54,-
COc1cc(-c2nc(-c3ccccn3)no2)cc(OC)c1OC,-,-,-,-,-,-,.,.,.
COc1ccc2cc(CCN3C(=O)c4ccccc4C3=O)c(=O)[nH]c2c1,-,-,-,-,-,-,.,.,.
C#Cc1ccc([C@H]2C=C(C(=O)OCC=C)O[C@@H](OCC)[C@@H]2CCCO)cc1,.,-,-,56,.,-,36,-,-
CCc1ccc(-c2nc(CSCC(=O)NCc3ccco3)c(C)o2)cc1,-,-,-,83,-,-,75,37,-
CCCCNC(=O)C(=O)N/N=C/c1ccc(OCC(=O)Nc2cccc(OC)c2)c(OC)c1,-,-,-,-,-,-,.,.,.
CN(C)Cc1nc2ccccc2c(=O)n1Cc1nc(C(C)(C)C)cs1,-,-,-,53,-,-,-,-,-
O=C(CSc1nc2ccccc2c(=O)n1Cc1ccco1)N1CCCC1,-,-,-,37,-,-,-,-,-
CCOC(=O)N1CCN(C(=O)c2ccc3c(=O)n(-c4cc(OC)ccc4OC)c(=S)[nH]c3c2)CC1,-,-,-,48,-,-,-,-,-
CC(C)(C)C1CCc2c(sc(NC(=O)CSc3ncn[nH]3)c2C#N)C1 (stereo not drawn),-,-,-,-,-,-,.,.,.
COc1ccc2[nH]c3c(=O)n4c(nc3c2c1)SCCC4,-,-,-,37,-,-,-,-,-
Cc1ccc(NC(=O)c2cc(C)n(-c3cccc(C)c3)c2C)cc1,-,-,-,65,-,-,-,-,-
Cc1cccc(/C=C(\c2nc3ccccc3[nH]2)S(=O)(=O)c2ccccc2)c1,-,-,-,38,-,-,47,-,-
C/C(=N\n1cnnc1)c1ccc(C#N)cc1,-,-,-,-,-,-,.,.,.
CCOC(=O)c1ccc(NC(=O)CSc2nnc(CNc3ccc(C)cc3)n2C)cc1,-,-,-,-,-,-,.,.,.
CCC(C(=O)OCC(=O)Nc1cc(Cl)cc(Cl)c1)c1ccccc1 (stereo not drawn),-,-,-,-,-,-,.,.,.
COc1cccc(NC(=O)CSc2nnc(-c3cc(C)n(-c4ccccc4)c3C)o2)c1,-,-,-,40,-,-,-,-,-
CCOC(=O)c1sc(N(Cc2ccccc2)C(=O)COC(=O)c2ccc(O)cc2)nc1C,-,-,-,58,-,-,59,57,-
SMILES,STAT3 inh,NF-kB expr up,STAT1 activator,STAT1 inh-1,STAT3 activator,APP 5'UTR act,STAT1 inh-2,NFkB inh STAT1ct,STAT3 inh STAT1c
O=C1CC2c3ccccc3C1C1C(=O)N(CCc3ccccc3)C(=O)C21 (stereo not drawn),-,-,-,-,-,-,.,.,.
Cc1cc(SCC(=O)OC/C(O)=C(\C#N)c2nc3ccccc3[nH]2)c(C)cc1Br,-,-,-,-,-,-,.,.,.
C=CCOC(=O)C1=C[C@@H](c2cn(C(C)=O)c3ccccc23)C[C@@H](OCCCCO)O1,.,-,-,-,.,-,-,-,-
Cc1csc(SCC(=O)Nc2sc3c(c2C#N)CCC3)n1,-,-,-,-,-,-,.,.,.
CCOC(=O)N1CCN(C(=O)c2ccc(NC(=O)c3ccc(C)cc3)cc2)CC1,-,-,-,68,-,-,61,-,-
O=C(Nc1cc(C(=O)N2CCCC2)ccc1N1CCCC1)c1ccccc1F,-,-,-,51,-,-,48,-,-
COc1ccc(/C(C)=N/NS(=O)(=O)c2ccccc2)c(OC)c1,-,-,-,-,-,-,.,.,.
Cc1ccc(-n2nc(C(=O)O)c3ccccc3c2=O)cc1C,-,-,-,54,-,-,49,-,-
CCn1c(=O)c2cc(C(=O)N3CCCC3)sc2c2ccccc21,.,-,-,56,.,-,47,-,-
COc1cccc(COC(=O)c2nn(-c3ccccc3)nc2N)c1,-,-,-,-,-,-,.,.,.
CCOC(=O)N1CCN(C(=O)c2ccc(Cn3c(=S)[nH]c4cc5c(cc4c3=O)OCO5)cc2)CC1,-,-,-,64,-,-,59,26,26
O=C(Nc1cccc(-c2nc3ccccc3s2)c1)c1cc(=O)c2ccccc2o1,-,-,-,-,-,-,.,.,.
Cc1ccc(C(=O)/C=C/NCc2ccc(F)cc2)cc1,-,-,-,-,-,-,.,.,.
CN1CCN(Cc2nc3ccccc3c(=O)n2Cc2nc(-c3ccccc3F)cs2)CC1,-,-,-,50,-,-,51,-,-
OCCN(Cc1ccccc1)C(=S)Nc1ccc(Cl)cc1Cl,-,-,-,-,-,-,.,.,.
COc1ccc2c(c1OC)C(=O)N1c3ccccc3C(=O)N(c3ccccc3F)C21 (stereo not drawn),-,-,-,48,-,-,41,-,30
COc1ccc(NC(=O)c2ccc(-c3ccccc3)cc2)cc1S(=O)(=O)N1CCOCC1,-,-,-,38,-,-,47,29,-
Cc1nn(Cc2ccc(Cl)c(Cl)c2)c(C)c1NC(=O)c1cc(-c2ccc3c(c2)OCO3)on1,-,-,-,37,-,-,-,-,-
Cn1c(-c2ccccc2)c(C(=O)CCl)c2ccccc21,-,-,-,37,-,-,36,40,-
